Test results as given in paper PMC4310013 (Chemical Science, 2014).
“Also recorded” adds a separate entry of the source.

Legend:
[1] = Pharmacokinetic studies in C57BL/6 mice; format: in vivo; conditions: male, C57BL/6, mouse, brain, intraperitoneal
[2] = system: wild-type male C57BL/6 mice; assay: Tolerability on daily dosing in wild-type mice; format: in vivo, mouse; conditions: 30 mg/kg daily for 10 consecutive days
[3] = Brain tissue binding assay; format: in vitro ADME
[4] = system: CK-p25 mice; assay: Context-dependent fear conditioning in CK-p25 mice; format: in vivo, mouse; conditions: 1 mg/kg i.p. daily for 10 days
Procedure, shortened: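 CK-p25 male mice induced at 3 months of age for 6 weeks for forebrain p25 expression; p25-lacking heterozygous littermates as controls. Test compound in 5% DMSO, then 30% Cremophor/65% saline, given i.p. daily for 10 days before behaviour; vehicle without compound. Training: 3 min habituation, two 2 s 0.8 mA shocks 30 s apart, 15 s more. Freezing scored on 3 min context re-exposure 24 h later. Mean ± SEM; ANOVA/Tukey or one-tailed t test.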

[5] = system: mouse forebrain primary neuronal cultures; assay: Neuronal histone acetylation assay; format: cell-based; conditions: 10 μM, 24 h, relative to vehicle
Procedure, shortened: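 Primary mouse forebrain neurons were treated on culture day 13 for 24 h at 10 μM, then formaldehyde-fixed. They were stained with anti-AcH3K9 or anti-AcH4K12 and a green fluorescent secondary, and fluorescence was read by microcytometer. Read-out was the percentage of cells above a baseline threshold set in DMSO-treated cells. Two experiments in triplicate from separate dissections and cultures.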

[6] = system: hippocampal CA1 neurons of CK-p25 mice; assay: Immunohistochemistry of H4K12 acetylation in hippocampal CA1 neurons; format: in vivo, mouse; conditions: after 10 day treatment, compared to vehicle treated group
Procedure, shortened: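 Hippocampal tissue from CK-p25 mice given test compound or vehicle i.p. daily for 10 days. Coronal 40 μm slices were permeabilised in 0.1% Triton X-100, blocked, and incubated overnight with acetyl-histone antibody in 0.3% Triton X-100/10% FBS in PBS. Fluorescent secondary and Hoechst nuclear stain followed. Confocal images at identical settings. Mean signal in 20–40 non-apoptotic cells per condition was scored blind. Mean ± SEM.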

[7] = system: CK-p25 mice; assay: Tolerability on daily dosing in CK-p25 mice; format: in vivo, mouse
Procedure, shortened: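 Induced CK-p25 mice were given test compound i.p. daily for 10 days, dissolved in 5% DMSO then diluted in 30% Cremophor/65% physiological saline and prepared immediately before injection. Mortality and toxicity were noted over the treatment period.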

SMILES	Kp [1]	toxicity [2]	fraction unbound [3]	contextual fear conditioning, freezing [4]	AcH3K9 acetylation change [5]	AcH4K12 acetylation change [5]	H4K12 acetylation in hippocampal CA1 neurons [6]	toxicity ([7]; 1 mg/kg, CK-p25 mice)	mortality ([7]; 10 mg/kg, over 10 day treatment, single study, unknown cause)
CC(=O)NC1CCN(C(=O)Nc2cc(-c3cccs3)ccc2N)CC1 [BRD3227]	0.01								
Nc1ccc(-c2ccncc2)cc1NC(=O)N1CCCC1 [BRD6688]	0.26	No toxicity was observed	0.54	rescued the memory defects; also recorded: restored the freezing response to normal levels	significant increases	significant increases	increased H4K12 acetylation	No toxicity was observed	5 out of 10
